Screens (PubChem BioAssay)
KCNK9 block: KCNK9 potassium channel inhibitors, primary screen, HEK293 cells, thallium flux; Potassium channel subfamily K member 9 (Homo sapiens), Q9NPC2; FluxOR thallium flux fluorescence; stronger effect = lower value; B-score at 10 µM; 310,000 tested, 1.2% active; AID 488922, 2010;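 active = ratio B-score over 3 SD below the library mean, with starting fluorescence within 5 SD of its mean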;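 also: negative B-score means less thallium flux so channel inhibition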
KCNQ1 pot: potentiators or activators of KCNQ1 channel, primary screen, cell-based, thallium flux, high-throughput. Potassium voltage-gated channel subfamily KQT member 1 (Homo sapiens), P51787. CHO-K1 KCNQ1, thallium flux FluxOR fluorescence; stronger effect = higher value. B-score at 10 µM. 310,000 tested, 0.35% active. AID 2648, 2010;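 active = fluorescence ratio B-score, a plate-corrected score, at least three library SD, with initial intensity B-score within 5 SD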
Target sequence (P51787 whole entry, looked up): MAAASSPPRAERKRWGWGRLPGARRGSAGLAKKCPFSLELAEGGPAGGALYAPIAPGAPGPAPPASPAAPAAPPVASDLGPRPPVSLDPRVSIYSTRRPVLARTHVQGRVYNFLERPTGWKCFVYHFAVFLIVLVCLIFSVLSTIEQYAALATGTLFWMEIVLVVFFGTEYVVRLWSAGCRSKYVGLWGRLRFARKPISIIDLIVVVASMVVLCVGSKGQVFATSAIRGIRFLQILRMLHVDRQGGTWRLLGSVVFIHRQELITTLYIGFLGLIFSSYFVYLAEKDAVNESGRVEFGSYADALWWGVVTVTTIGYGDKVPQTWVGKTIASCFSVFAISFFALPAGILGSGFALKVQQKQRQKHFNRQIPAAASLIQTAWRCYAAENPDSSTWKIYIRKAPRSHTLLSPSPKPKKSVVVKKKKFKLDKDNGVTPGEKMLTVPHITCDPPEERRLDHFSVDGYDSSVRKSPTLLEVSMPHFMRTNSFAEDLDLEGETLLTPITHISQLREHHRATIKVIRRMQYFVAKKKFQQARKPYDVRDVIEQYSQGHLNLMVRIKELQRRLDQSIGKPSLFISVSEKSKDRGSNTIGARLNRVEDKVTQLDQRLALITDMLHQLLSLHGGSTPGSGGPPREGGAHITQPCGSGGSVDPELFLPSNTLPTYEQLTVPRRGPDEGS
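Assay system: CHO-K1 cells stably expressing KCNQ1; Medium: assay buffer with matched DMSO; Also added: K+/Tl+ depolarizing stimulus; Dosing: single dose; Timing: dye 90 min, compound 20 min, room temperature; Measured by: kinetic FluxOR thallium fluorescence, 10-s 1-Hz baseline, 110-s post-stimulus read; Read-out: peak-minus-minimum fluorescence over initial fluorescence, negative-control normalized, B-scored.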
hERG rescue: hERG rescue from dofetilide block, primary screen, cell-based, CHO-hERG, FluxOR thallium flux, dofetilide IC70. 310,000 tested, 0.51% active. AID 1511, 2009. dofetilide IC70 present. activation (rescue from dofetilide block), less the hit threshold, % at 10 µM;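 active = activation above the mean of controls blocked by dofetilide plus 5 SD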;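 also: thallium influx through hERG after potassium depolarization seen as dye fluorescence rise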
KCNQ1 inh: inhibitors of human KCNQ1 channel, primary screen, cell-based, thallium flux, high-throughput; CHO-K1 KCNQ1, FluxOR thallium flux fluorescence; stronger effect = higher value; 310,000 tested, 1.3% active; B-score at 10 µM; Potassium voltage-gated channel subfamily KQT member 1 (Homo sapiens), P51787; AID 2642, 2010;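 active = compounds whose thallium flux B-score, printed positive for inhibition, exceeds three library SD while starting fluorescence stays within three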;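 also: channel opened by potassium depolarization with thallium stimulus after 20 min compound exposure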
Kir21 block: inhibitors of mouse Kir2.1 inward-rectifier potassium channel; Inward rectifier potassium channel 2 (Mus musculus), P35561; 310,000 tested, 0.85% active; B-score at 10 µM; AID 1672, 2009; HEK293-Kir2.1, FluxOR thallium flux fluorescence; stronger effect = lower value;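 active = fluorescence ratio B-score at or below minus 3 SD of library scores, with starting-brightness B-score within 2 SD, cut at about -4.2 in these data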;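 also: channel flux triggered by added potassium and thallium sulfate stimulus; B-score of peak minus minimum fluorescence over baseline after thallium stimulus; more negative B-score means stronger Kir2.1 block with less thallium influx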
KCNK3 block: human KCNK3 channel inhibitors, primary screen, CHO cells, FluxOR thallium flux, B-score; B-score at 10 µM; Potassium channel subfamily K member 3 (Homo sapiens), O14649; AID 602410, 2012; FluxOR fluorescence; stronger effect = lower value; 340,000 tested, 0.84% active;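 active = B-score under library mean minus 4 SD, starting fluorescence ratio at most library mean plus 5 SD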;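 also: more negative B-score means stronger inhibition of thallium flux through KCNK3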
Hits are given with their value; - = inactive; . = no result shown. Most compounds without a hit are left out; they make up all but 3.7% or so of the library.

SMILES	KCNK9 block	KCNQ1 pot	hERG rescue	KCNQ1 inh	Kir21 block	KCNK3 block
CCCCN1C[C@H](Cc2ccccc2)[C@@H](CC(=O)Nc2ccccc2)C1=O	-	-	-	-	-	-
COc1cccc(C(=O)Nc2nc(-c3ccccc3)c(-c3ccccc3)o2)c1	-	9	-	-	-	-
CSc1nc(Cl)c(Br)c(Nc2c[nH]c(=O)[nH]c2=O)n1	.	.	.	.	.	-
CCc1cc2c(=O)n(Cc3ccco3)c(SCC(=O)N3CCCc4ccccc43)nc2s1	-	-	-	6	-	-
Cc1ccc(C(=O)CN(CCC(=O)O)S(=O)(=O)c2ccc([N+](=O)[O-])cc2)cc1	.	.	.	.	.	-
Cc1cc(SCC(=O)c2ccc3c(c2)OCO3)nc2ccccc12	-	-	-	-	-	-
CC(=O)[C@]1(O)Cc2c(O)c3c(c(O)c2[C@@H](O[C@H]2C[C@H](N)[C@H](O)[C@H](C)O2)C1)C(=O)c1ccccc1C3=O	-	-	-	21	-	.
CCOc1ccccc1NC(=O)N1CCN(S(C)(=O)=O)CC1	-	-	-	-	-	-
CCN(CC)CCNCC(O)(c1ccc(Cl)cc1)c1ccc(Cl)cc1	-	-	-	-	-5.56	-
COc1ccc(NC(=O)c2cccc(NC(=O)c3ccccc3)c2)c(OC)c1	-	-	-	-	-	-
O=CC(O)C1OC(=O)C(O)C1O (centres undefined)	.	.	.	.	.	-
CCCC(=O)Nc1ccc(OCC(O)CNC(C)C)c(C(C)=O)c1 (centres undefined)	-	9	-	-	-	-
Cc1ccccc1OCCCc1c(C)n[nH]c1C	-	-	-	-	-	-
CCN1CCN(CC(=O)n2c3c(c4ccccc42)CC(C)CC3)CC1 (centres undefined)	-	-	-	-	-	-
COc1ccc(C2c3ccc4ccccc4c3Oc3ncn(CCCN(C)C)c(=N)c32)cc1 (centres undefined)	-	-	-	-	-7.2	-
COC(=O)c1sccc1-n1cccc1C(=O)C(=O)N1CCOCC1	-	-	-	-	-	-
COc1ccc(CNC(=O)CNC(=O)c2c(C)nn(C)c2Cl)cc1	-	-	-	-	-	-
Cc1ccc2c(C)c(C(=O)N3CCCCC3CO)oc2c1C (centres undefined)	-	-	-	-	-	-
CCN(CC)CCN(Cc1cc2cccc(C)c2[nH]c1=O)C(=S)Nc1ccccc1	-	-	-	-	-	-
CCOC(=O)C1CCN(c2ncnc3c2oc2ccccc23)CC1	-	-	-	-	-	-9.9
NS(=O)(=O)c1ccc(CCNCc2cc(Br)ccc2OCc2ccccc2)cc1	-	-	-	-	-8.2	-
O=C(Nc1ccc(OCC(F)(F)C(F)F)c(C(F)(F)F)c1)c1ccccc1O	-6.6	-	-	-	-	-
CC(Sc1ccc(Cl)cc1)C(=O)NCc1ccc2c(c1)OCO2 (centres undefined)	-	-	-	-	-	-
COc1ccc(-n2c3c(cc(C(=O)NCC(=O)c4ccccc4)c2=O)C(=O)CC(C)(C)C3)cc1	-	-	-	-	-	-
O=S(=O)(NCC(c1ccco1)N1CCN(c2ccccc2F)CC1)c1ccccc1 (centres undefined)	-6.87	-	-	-	-	-
SMILES	KCNK9 block	KCNQ1 pot	hERG rescue	KCNQ1 inh	Kir21 block	KCNK3 block
Cc1c(C(=O)Nc2cccc([N+](=O)[O-])c2)cnn1-c1ccccc1	-	-	7.0	-	-	-
Nc1nsc2ccccc12	-	-	-	-	-5.1	-
Cc1ccc(S(=O)(=O)NCCNc2ccccc2[N+](=O)[O-])cc1	-	-	-	-	-4.3	-
Cc1cc(C)nc(/N=C(\N)Nc2ccc(CC(=O)OC(C)C)cc2)n1	-	10	-	-	-	-
CCC(=O)c1ccc(OCC(O)CNC(C)c2ccccc2)cc1 (centres undefined)	-	-	-	-	-	-
COc1ccc(-c2cc(=Nc3ccc(C)cc3)c3ccccc3o2)cc1	-	-	-	-	-6.08	-
CC(C)n1cc(NC(=O)c2cc(-c3ccccc3)on2)cn1	-	11	-	-	-	-
Cc1occc1C(=O)NNC(=S)NC(=O)COc1ccc(Cl)cc1Cl	-	75	61.8	-	-	-
CNC(=O)/C(C#N)=C/c1cccc(Oc2ccccc2)c1	-	-	-	-	-5.09	-
N#CC1=C(SCC(=O)c2cc3ccccc3oc2=O)NC(=O)C(C#N)C12CCCC2 (centres undefined)	-	-	-	7	-	-
CCOC(=O)c1c(NC(=O)C(C)N2CCN(C(=O)c3ccco3)CC2)sc2c1CCCC2 (centres undefined)	-	15	-	-	-	-
CC1(C)C2CC[C@]3(C)C(CC=C4[C@@H]5C[C@@](C)(CO)[C@@H](O)C[C@]5(C(=O)O)CC[C@]43C)[C@@]2(C)CC[C@@H]1O (some centres undefined)	-	-	-	-	-	.
O=C(NC(=S)N1CCN(c2nc(-c3ccccc3)cs2)CC1)c1cncc(Br)c1	-	56	88.7	-	-	-
COc1ccc(-c2cc3nc(C)cc(N4CC(C)CC(C)C4)n3n2)cc1 (centres undefined)	-	-	-	6	-	-
CCC(C(=O)NCCC1=CCCCC1)c1ccccc1 (centres undefined)	-	-	-	-	-5.6	-
CCn1c(SCC(=O)N(C)C)nc2cc(S(=O)(=O)N3CCOCC3)ccc21	-	-	-	-	-	-
Cc1c(C)n(Cc2ccccc2)c2ccc(C(=O)OCCCN(C)C)cc12	-	-	-	-	-12	-
COc1ccc(C(=O)Nn2c(SCC(=O)NC3CCCCC3)nc3ccccc3c2=O)cc1	-	-	-	-	-	-
COc1ccc(CC(=O)Nc2cccc(-c3csc(C)n3)c2)cc1	-	-	-	-	-	-
Cc1cc(N2C(=O)C(O)=C(C(=O)c3ccco3)C2c2ccc([N+](=O)[O-])cc2)no1 (centres undefined)	-	-	-	-	-	-
Cc1ccc(OCCC(=O)N(CCC(C)C)c2c(N)n(Cc3ccccc3)c(=O)[nH]c2=O)cc1	-	-	-	-	-	-
COC(=O)[C@]1(C)N[C@H](CN(C)C(=O)c2ccc(C)cc2)[C@@H]2C(=O)N(C)C(=O)[C@@H]21	.	.	.	.	.	-
CC(C)=CCC/C(C)=C/CC/C(C)=C/COc1ccc2ccc(=O)oc2c1	.	.	.	.	.	-
COc1ccc(CCNC(=O)C(=O)NCc2ccccn2)cc1	-	-	-	-	-	-
C/C(N)=C(/C#N)C(=O)COC(=O)c1ccccc1O	-	-	-	-	-	-
